The nature of assay [1]: OD615 S. cerevisiae growth inhibition, permissive medium, pilot counter-assay, permissive growth control for S. cerevisiae lifespan shortening project (AID 705;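 active = growth inhibition above 25% in both replicates, a cutoff set 3 SD above the mean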). As to conditions: OD615, 24 h, at 10 µM, hits give high values. The gist of the method:
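Timing: 24 h exposure, 30 °C / Material: Saccharomyces cerevisiae strain carrying genetically modified DeaD replicative-lifespan system / Signal: OD at 615 nm / Compound: 10 µM single dose, 0.25% DMSO / Medium: SC raffinose/galactose permissive medium / Evaluation: reduction in yeast growth (OD615)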

A short description of assay [2]: Restrictive medium S. cerevisiae growth inhibition, OD615, pilot screen of yeast lifespan reduction project, restrictive growth control (AID 706;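 active = growth inhibition above a set limit, 3 SD over mean compound inhibition, in both replicates, cut at about 43% in these data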;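 also: modified DeaD lifespan yeast strain shifted to restrictive glucose medium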). As to conditions: OD615, 48 h, at 10 µM, hits give high values. Put shortly: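 System: Engineered S. cerevisiae DeaD strain | Detection: OD615 | Buffer or medium: CSMM-D glucose medium | Doses: 10 µM compound, 0.25% DMSO | Timing: 4 h pre-growth plus 48 h compound exposure, 30 °C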

Assay [3] is described as follows: viability gain of MRP-1-high H69AR cells under doxorubicin, pilot screen, MRP-1 activator project, CellTiter-Glo, duplicate (AID 807).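 Also: compound pretreatment 18-22 h then 72 h combined with doxorubicin; 0% = doxorubicin alone and 100% = vehicle without doxorubicin.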 As to conditions: H69AR viability with doxorubicin, CellTiter-Glo luminescence; at 10 µM; hits give high values. On the technique in general: ATP-based viability assays read luminescence as a measure of living cells.
The nature of assay [4]: growth suppression of beta-catenin knockout HCT116, pilot screen, human colon tumor cells (AID 823;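 active = cell viability at or below a set limit in both duplicate runs, the limit being the all-compound median minus 4 SD, cut at about 23% in these data, passing the limit was not always enough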;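 also: 0% = wells killed by 20 µM Hyamine and 100% = untreated DMSO cell wells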). To be noted: CellTiter-Glo, 60 h, at 10 µM, hits give low values.
Assay [5] can be described thus: growth suppression of PTEN-deleted HCT116, pilot screen, cell-based, HCT116 clonal line, CellTiter-Glo (AID 824;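 active = viability at or below 27.92% in each of two runs, the all-compound median minus 4 SD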;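 also: 0% = 20 µM Hyamine control and 100% = vehicle cell control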). As to conditions: 60 h, at 10 µM, hits give low values.
Assay [6] is described as follows: inhibitors of the yeast RAM network, pilot screen, dse1pr::URA3 reporter, 5-FOA selection (AID 869;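 active = inhibition over a set limit, the all-compound mean plus 3 SD, in both replicate runs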;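 also: 0% = DMSO wells with no growth and 100% = 10 µM 1-NA-PP1 with full growth; RAM network block rescues cells from 5-FOA so hits raise OD615 growth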). As to conditions: S. cerevisiae dse1pr::URA3 5-FOA growth, OD615, 2 d; at 10 µM; hits give high values; strain carries analog-sensitive mutant Cbk1 kinase.
Assay [7] is described as follows: RAM signaling pathway blockade in yeast – S. cerevisiae, Pdr1DBD-CYC8 efflux-inhibited sensitized strain, primary screen (AID 1298;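 active = RAM network inhibition above 8.4% in each of two replicates, 3 SD over the compound average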;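 also: 0% = DMSO untreated cells without growth and 100% = 10 µM 1-NA-PP1 full growth; higher means more yeast growth rescued from 5-FOA killing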). As to conditions: S. cerevisiae cbk1-as DSE1-URA3 strain, 5-FOA growth OD615, 2 d; at 50 µM; hits give high values.

Molecules are shown by their SMILES. A number with no mark means an inactive call. Records with an inconclusive call do not appear. The source made the active and inactive calls.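 The calls were made as follows, unless noted: active = viability increase at or above a cutoff of the median across tested compounds plus 3 SD (cut at about 8.5% in these data, passing the limit was not always enough); inconclusive = some gains above the cutoff, reason not given; inactive = the rest.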

Broadly, the viability is a read-out of living cells in per cent, often relative to untreated cells. Usually inhibition stands for the share of the control response that was lost under treatment. On to `O=C(COC(=O)c1cccs1)Nc1ccccc1`, for which the growth inhibition was -5.3% in assay [1] and 0.975% in assay [2]. Besides, the viability increase in assay [3] is -0.14%. The figures for the viability in assay [4] and in assay [5] were 96.7% and 97.1%, respectively. Further, the inhibition in assay [6] was 1.56%. The RAM network inhibition in assay [7] is 0.11%.

Regarding `CCc1ccc(C2CC(c3ccc(C)cc3)Nc3nc(N)nn32)cc1` (configuration not stated), the growth inhibition in assay [1] is -5.94%; in assay [2] it was -9.54%. The viability increase in assay [3] was 2.61%. In addition, the values for the viability in assay [4] and in assay [5] were 106% and 93.6%, respectively. Also, the inhibition in assay [6] is 2.66%. Further, in assay [7], the RAM network inhibition is 8.09%.

As to `COc1ccccc1-c1c(C)nn2c(N3CCCCCC3)cc(C)nc12`, the figures for the growth inhibition in assay [1] and in assay [2] were -5.18% and -3.49%, respectively. For the same compound, the viability increase in assay [3] was -7.77%. The viability in assay [4] is 6.78% (active); in assay [5], 7.98% (active). Further, the inhibition in assay [6] was 1.42%. Further, in assay [7], the RAM network inhibition was -0.76%.

For `CCOCCCNC(=O)C(c1ccc(C)cc1)N1CCOCC1` (configuration not stated), the growth inhibition was -11.9% in assay [1] and 2.48% in assay [2]. Besides, the viability increase in assay [3] was -3.18%. The viability in assay [4] is 93.2%; in assay [5], 102%. In addition, the inhibition in assay [6] was 1.84%. Further, the RAM network inhibition in assay [7] was 1.62%.

For the compound `O=S(=O)(c1cccc2cccnc12)N1CCN(Cc2ccc3c(c2)OCO3)CC1`, the growth inhibition in assay [1] is -7.45%; in assay [2] it was -17.5%. Further, the viability increase in assay [3] was -0.35%. The viability in assay [4] is 84.3%; in assay [5], 92.2%. The inhibition in assay [6] was 1.28%. In addition, the RAM network inhibition in assay [7] was 0.52%.

Regarding `O=C(CN1CCN(C2CCCCC2)CC1)Nc1ccccc1N1CCCCC1`, the growth inhibition in assay [1] was -12.3%; in assay [2] it was -31.2%. Also, the viability increase in assay [3] is -4.35%. Further, the viability was 71.5% in assay [4] and 77.7% in assay [5]. The inhibition in assay [6] is 0.16%. Further, the RAM network inhibition in assay [7] was 5.95%.

In the case of `Cc1cc(C(=O)Nc2ccc3c(c2)OCCO3)co1`, the results for the growth inhibition in assay [1] and in assay [2] were -4.03% and 5.26%, respectively. In addition, the viability increase in assay [3] was -0.16%. Further, the viability was 96.7% in assay [4] and 92.1% in assay [5]. For the same compound, the inhibition in assay [6] was 0.06%. For the same compound, in assay [7], the RAM network inhibition was -0.41%.

As for `CC1(C)CC(N2CCN(c3ccccc3)CC2)=CC(=[N+]2CCCC2)C1`, the figures for the growth inhibition in assay [1] and in assay [2] were -2.24% and -20.8%, respectively. Further, in assay [3], the viability increase was -3.22%. The viability is 18.1% (active) in assay [4] and 18.4% (active) in assay [5]. Moreover, the inhibition in assay [6] was 1.37%. Besides, in assay [7], the RAM network inhibition was 0.52%.

On to `CCN(CC)CC(O)COc1ccccc1C(=O)CCc1ccccc1` (configuration not stated), for which the growth inhibition is -17.4% in assay [1] and -14.3% in assay [2]. In addition, the viability increase in assay [3] was -4.88%. Besides, the viability in assay [4] is 73%; in assay [5], 80.5%. Also, the inhibition in assay [6] was 0.58%. In addition, in assay [7], the RAM network inhibition was 4.17%.

Take `CCN(CC)CCNC(=O)c1sc2nc(-c3ccccc3)cn2c1C`: the values for the growth inhibition in assay [1] and in assay [2] were -2.38% and 6.54%, respectively. In addition, the viability increase in assay [3] is -1.73%. The viability was 83.2% in assay [4] and 81.4% in assay [5]. Further, the inhibition in assay [6] was 0.06%. In addition, the RAM network inhibition in assay [7] was 1.57%.

Take `CCOc1cc(C#N)c(NC(=O)c2ccnn2C)cc1OCC`: the growth inhibition in assay [1] is 8.46%; in assay [2], 2.96%. Besides, the viability increase in assay [3] is -2.47%. Also, the viability was 82.3% in assay [4] and 97.7% in assay [5]. In addition, the inhibition in assay [6] is 0.55%. The RAM network inhibition in assay [7] is 5.18%.

As for `Clc1cc(NCc2cccs2)ccc1N1CCOCC1`, the values for the growth inhibition in assay [1] and in assay [2] were -13.5% and -6.34%, respectively. The viability increase in assay [3] is -3.46%. The viability in assay [4] was 78.9%; in assay [5], 92%. The inhibition in assay [6] was 1.17%. Also, in assay [7], the RAM network inhibition is 4.21%.

On to `COc1ccc(C(=O)Nc2cc(-c3nn4c(C)nnc4s3)ccc2C)cc1`, for which the growth inhibition in assay [1] was 8.96%; in assay [2], 33.2%. Besides, the viability increase in assay [3] was -5.02%. The viability in assay [4] is 98.3%; in assay [5] it was 88.2%. Besides, in assay [6], the inhibition is 1.27%. Also, in assay [7], the RAM network inhibition was 2.75%.

Take `CCOC(=O)c1c(C)oc2cc(Br)c(OC(=O)N3CCOCC3)cc12`: the growth inhibition in assay [1] is -10.9%; in assay [2], -3.17%. For the same compound, the viability increase in assay [3] was -0.62%. Further, the viability in assay [4] was 88%; in assay [5] it was 88.8%. Also, in assay [6], the inhibition was 0.13%. For the same compound, the RAM network inhibition in assay [7] is 1.4%.

Regarding `COc1ccc(-c2c(C)oc3c(CN4CCCCC4C)c(O)ccc3c2=O)cc1OC` (configuration not stated), the values for the growth inhibition in assay [1] and in assay [2] were -13.7% and -7.48%, respectively. Also, the viability increase in assay [3] is -9.18%. The viability in assay [4] is 103%; in assay [5], 97.5%. The inhibition in assay [6] is 1.71%. Also, the RAM network inhibition in assay [7] is 4.01%.

As to `O=C(O)c1ccccc1C(=O)c1cccs1`, the growth inhibition in assay [1] is -14.9%; in assay [2], -17.1%. Besides, the viability increase in assay [3] is -0.3%. Besides, the results for the viability in assay [4] and in assay [5] were 101% and 92.5%, respectively. Besides, the inhibition in assay [6] was 0.54%. In addition, the RAM network inhibition in assay [7] is 1.05%.

For the origin of these results see PubChem BioAssay.
